Measured values of several laboratories.
Target: Serine/threonine-protein kinase MARK1 (MARK1, Homo sapiens, UniProt Q9P0L2)

| Compound | effect on | technique | concentration | remaining binding |
| --- | --- | --- | --- | --- |
| CNCc1ccccc1-c1csc([C@H](C)Nc2nc(C)nc3cc(OC)c(OC)cc23)c1 | cell-free assay | competition with immobilised ligand | 1 µM | 100% |
| C[C@@H](c1ccc(-n2cnc3c(N)ncnc32)cc1)N1CCc2nn(C)c(Cc3ccccc3)c2C1=O | binding | competition with immobilised ligand | 0.1 µM | 88% |
| CN(c1nccc(-c2cnn3ncccc23)n1)C1CC1 | binding | – | 1 µM | 83% |
| O=C(NCC1CCOCC1)c1n[nH]cc1NC(=O)c1c(F)cccc1F | binding | competition with immobilised ligand | 1 µM | 100% |
| Cn1nc(C(=O)NCc2ccc(C(=O)O)cc2)cc1-c1ccc2[nH]ccc2c1 | cell-free assay | competition with immobilised ligand | 0.1 µM | 100% |
| N[C@@H]1CCN(c2nccc(-c3cnn4ncccc34)n2)C1 | binding | – | 1 µM | 100% |
| CN(C)C(=O)Cn1cc(-c2nc([C@@](C)(c3ccc(-c4cnc(N)nc4)cc3)C3CC3)no2)cn1 | cell-free assay | competition with immobilised ligand | 1 µM | 92% |
| CN(C)c1nccc(-c2cnc3ncccn23)n1 | binding | – | 1 µM | 80% |
| COc1cc(-c2cn(C3CCc4c(F)cccc4N(CC(F)(F)F)C3=O)nn2)ccc1-n1cnc(C)c1 (stereo not shown) | cell-free assay | competition with immobilised ligand | 1 µM | 100% |
| CNC(=O)[C@@H]1CC[C@@H](n2c(-c3ccc4cnccc4c3)nc3ccc(C(=O)NCc4cccc(C(N)=O)c4)cc32)C1 | binding | competition with immobilised ligand | 1 µM | 94% |
| Cc1cnn2ncc(-c3ccnc(N(C)C)n3)c2c1 | binding | – | 1 µM | 98% |
| O=C(NCCCN1CCOCC1)c1ccc(Nc2ncc(Cl)c(-c3ccc(Cl)s3)n2)cc1 | binding | competition with immobilised ligand | 1 µM | 25% |
| COc1ccc2cc(OCC3(C(=O)O)CN(C(=O)c4ccc(F)cc4)C3)ccc2c1 | cell-free assay | competition with immobilised ligand | 1 µM | 100% |
| O=C(NCCCN1CCOCC1)c1ccc(Nc2nccc(-c3cc4ccccc4s3)n2)cc1 | binding | competition with immobilised ligand | 1 µM | 66% |
| CC(C)(O)c1cncc(-c2nc3ccc(F)cc3n2C2CC2)c1 | cell-free assay | competition with immobilised ligand | 1 µM | 100% |
| COc1cnc(Nc2cccc(S(N)(=O)=O)c2)nc1N1CCN(c2ccccc2)C(=O)C1 | binding | competition with immobilised ligand | 1 µM | 95% |
| C[C@@H]1CCN(c2nccc(-c3cnn4ncccc34)n2)C1 | binding | – | 1 µM | 100% |
| COc1ncc2cc3ccccc3nc2c1C#N | cell-free assay | competition with immobilised ligand | 5 µM | 65% |
| CN(CCCC(F)(F)F)c1nccc(-c2cnn3ncccc23)n1 | binding | – | 1 µM | 100% |
| O=C(c1ccc(Nc2ncc(Cl)c(-c3ccc(Cl)s3)n2)cc1)N1CCC(N2CCCC2)CC1 | binding | competition with immobilised ligand | 1 µM | 24% |
| COc1ccnn2ncc(-c3ccnc(N(C)C)n3)c12 | binding | – | 1 µM | 97% |
| CNC(=O)Nc1ccc2c(c1)CC[C@@]21OC(=O)N(CC(=O)N(Cc2ccc(F)cc2)[C@@H](C)C(F)(F)F)C1=O | cell-free assay | competition with immobilised ligand | 1 µM | 89% |
